Data published in paper PMC2857698 (Biochemistry, 2010).

Tested on: EH domain of EHD1
Experiment: ITC of NPF peptides binding to EHD1 EH
Set-up: species or system mouse
Details: ITC, 25 mM MOPS pH 7.0, 1 mM CaCl2
How it was run: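 Mouse EHD1 EH domain (V437–E534) expressed as a GST fusion, purified on glutathione resin and thrombin-cleaved on beads. Protein and peptides were dialysed at 4°C against 25 mM MOPS pH 7.0, 1 mM CaCl2, with KCl varied where applicable. ITC was run at 20°C unless stated (5–25°C), with 50–200 μM protein in the cell and peptide titrant 10-fold higher. Single-site fit gave Ka, n and ΔH; ΔG = −RTlnKa, and TΔS came from ΔG = ΔH − TΔS.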

Ka (5.0 °C): 17800 M⁻¹ | TΔS (5.0 °C): -16.18 kJ/mol | ΔH (5.0 °C): -38.82 kJ/mol | ΔS (5.0 °C): −13.9 cal mol^−1 K^−1 | Ka (10.0 °C): 12800 M⁻¹ | TΔS (10.0 °C): -19.79 kJ/mol | ΔG (10.0 °C): -22.24 kJ/mol | ΔH (10.0 °C): -42.007 kJ/mol | ΔS (10.0 °C): −16.7 cal mol^−1 K^−1 | Ka (15.0 °C): 9390 M⁻¹ | TΔS (15.0 °C): -23.27 kJ/mol | ΔG (15.0 °C): -21.89 kJ/mol | ΔH (15.0 °C): -45.145 kJ/mol | ΔS (15.0 °C): −19.3 cal mol^−1 K^−1 | TΔS (20.0 °C): -28.46 kJ/mol | ΔG (20.0 °C): -21.43 kJ/mol | ΔH (20.0 °C): -49.873 kJ/mol | ΔS (20.0 °C): −23.2 cal mol^−1 K^−1 | Ka (20 °C, KCl 75.0 mM): 6460 M⁻¹ | TΔS (20 °C, KCl 75.0 mM): -28.22 kJ/mol | ΔG (20 °C, KCl 75.0 mM): -21.36 kJ/mol | ΔH (20 °C, KCl 75.0 mM): -49.539 kJ/mol | ΔS (20 °C, KCl 75.0 mM): −23.0 cal mol^−1 K^−1 | Ka (20 °C, KCl 150.0 mM): 6910 M⁻¹ | TΔS (20 °C, KCl 150.0 mM): -28.46 kJ/mol | ΔG (20 °C, KCl 150.0 mM): -21.53 kJ/mol | ΔH (20 °C, KCl 150.0 mM): -50.041 kJ/mol | ΔS (20 °C, KCl 150.0 mM): −23.2 cal mol^−1 K^−1 | Ka (20 °C, KCl 300.0 mM): 7490 M⁻¹ | TΔS (20 °C, KCl 300.0 mM): -27.48 kJ/mol | ΔG (20 °C, KCl 300.0 mM): -21.72 kJ/mol | ΔH (20 °C, KCl 300.0 mM): -49.246 kJ/mol | ΔS (20 °C, KCl 300.0 mM): −22.4 cal mol^−1 K^−1 | Ka (20 °C, KCl 450.0 mM): 7810 M⁻¹ | TΔS (20 °C, KCl 450.0 mM): -25.39 kJ/mol | ΔG (20 °C, KCl 450.0 mM): -21.83 kJ/mol | ΔH (20 °C, KCl 450.0 mM): -47.237 kJ/mol | ΔS (20 °C, KCl 450.0 mM): −20.7 cal mol^−1 K^−1 | Ka (25.0 °C): 4700 M⁻¹ | TΔS (25.0 °C): -34.81 kJ/mol | ΔG (25.0 °C): -20.94 kJ/mol | ΔH (25.0 °C): -55.731 kJ/mol | ΔS (25.0 °C): −27.9 cal mol^−1 K^−1
Substance: Ac-YESTNPFTAK-NH2 [Rfp2-NPF2]
